# Bioassay records (PubChem BioAssay)
# Shown are actives, neighbours in structure and some others; about 2.3% of the full set was active somewhere.
# ADAM17 inh = ADAM17 inhibition, QFRET primary screen | recombinant ADAM17, EDANS/DABCYL FRET peptide cleavage | inhibition, % at 6.95 µM | 370,000 tested, 0.83% active | AID 720648;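 active = inhibition above the mean of compounds lying between control limits plus 3 SD, set per campaign, cut at about 8.5% in these data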;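 also: 0% = DMSO-only wells as the low control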
# Tn7 DDE FP = inhibitors of Tn7 peptide binding to human fibrin DD(E); P02675; FP displacement of FITC-Tn7 peptide from fibrin DD(E); 0% = median of compound wells per plate; inhibition, % at 8.3 µM; 370,000 tested, 0.13% active;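 active = inhibition above the mean of compounds falling within the control limits plus 3 SD of them, cut at about 14% in these data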;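 also: 0% = plate median of compound wells and 100% = 10 µM Aha-Tn7 peptide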
#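 Assay system: Human clot-derived fibrin DD(E) complex | Buffer or medium: Tris/NaCl/CaCl2 buffer, pH 7.8 | Repeats: One replicate per compound | Benchmarks: Aha-Tn7 high control | Measure: % inhibition scaled between sample-field median and high-control FP | Schedule: 10 min plus 3 h, room temperature | Signal: Fluorescence polarization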
# PLCg1 inh = PLC-gamma1 (human) inhibition, primary screen; P19174; purified PLC-gamma1, fluorogenic substrate, fluorescence; inhibition, % at 12.2 µM; 370,000 tested, 0.84% active; AID 720700; in the data active = inhibition above about 9.5%
# Target sequence (P19174 whole entry, looked up): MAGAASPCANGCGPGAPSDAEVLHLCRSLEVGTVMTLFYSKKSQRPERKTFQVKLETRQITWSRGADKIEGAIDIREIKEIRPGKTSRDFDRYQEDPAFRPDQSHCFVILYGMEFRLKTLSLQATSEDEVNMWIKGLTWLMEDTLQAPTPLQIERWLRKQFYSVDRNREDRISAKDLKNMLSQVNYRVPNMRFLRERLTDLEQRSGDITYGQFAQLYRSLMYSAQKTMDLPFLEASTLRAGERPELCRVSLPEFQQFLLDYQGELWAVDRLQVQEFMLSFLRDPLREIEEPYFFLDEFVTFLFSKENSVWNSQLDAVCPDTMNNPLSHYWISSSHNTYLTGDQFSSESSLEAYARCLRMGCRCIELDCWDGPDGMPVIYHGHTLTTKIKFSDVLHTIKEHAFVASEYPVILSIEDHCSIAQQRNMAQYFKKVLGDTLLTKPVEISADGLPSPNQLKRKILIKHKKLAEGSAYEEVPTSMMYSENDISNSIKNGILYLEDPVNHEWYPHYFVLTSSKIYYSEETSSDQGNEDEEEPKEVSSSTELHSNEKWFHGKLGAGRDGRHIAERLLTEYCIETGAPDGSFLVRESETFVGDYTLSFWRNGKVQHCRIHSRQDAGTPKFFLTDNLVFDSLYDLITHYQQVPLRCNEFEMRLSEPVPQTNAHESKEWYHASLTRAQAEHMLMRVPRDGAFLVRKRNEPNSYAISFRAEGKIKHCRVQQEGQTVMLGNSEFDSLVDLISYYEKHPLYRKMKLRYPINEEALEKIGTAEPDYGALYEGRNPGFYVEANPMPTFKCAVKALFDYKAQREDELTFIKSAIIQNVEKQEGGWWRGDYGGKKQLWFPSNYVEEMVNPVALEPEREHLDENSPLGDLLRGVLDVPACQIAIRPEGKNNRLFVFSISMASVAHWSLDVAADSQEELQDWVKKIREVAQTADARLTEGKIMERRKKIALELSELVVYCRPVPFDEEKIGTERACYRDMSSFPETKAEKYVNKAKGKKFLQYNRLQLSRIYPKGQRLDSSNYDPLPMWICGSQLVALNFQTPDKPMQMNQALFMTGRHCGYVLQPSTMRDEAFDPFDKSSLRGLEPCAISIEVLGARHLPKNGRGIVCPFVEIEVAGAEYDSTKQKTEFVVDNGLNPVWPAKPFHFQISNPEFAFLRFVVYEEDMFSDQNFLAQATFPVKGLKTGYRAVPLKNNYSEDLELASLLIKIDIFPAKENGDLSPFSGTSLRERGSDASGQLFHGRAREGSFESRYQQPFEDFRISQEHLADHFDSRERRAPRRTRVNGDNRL
# PLC-beta3 inh = PLC-beta3 (human) inhibition, primary screen | Q01970 | Purified PLC-beta3, fluorogenic substrate, fluorescence | inhibition, % at 12.2 µM | 370,000 tested, 0.18% active; in the data active = inhibition above about 11%;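 also: 0% = median of compound wells on plate and 100% = full blocker control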
# ADAM10 inh = ADAM10 inhibition, QFRET primary screen; O14672; recombinant ADAM10, EDANS/DABCYL FRET peptide cleavage, 3 h; inhibition, % at 7 µM; 370,000 tested, 0.62% active; AID 720582;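 active = inhibition above a per-campaign cutoff equal to the mean of compounds falling between control-based bounds plus 3 SD, cut at about 20% in these data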;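 also: 0% = DMSO wells while the 100% control is not disclosed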
# DDE Tn6 FP inh = inhibitors of Tn6 peptide binding to human fibrin DD(E); Fibrin DD(E) TRITC-Tn6 fluorescence polarization displacement; inhibition, % at 8.3 µM; 370,000 tested, 0.21% active; AID 720509;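 active = inhibition above a per-campaign cutoff: mean of compounds within control limits plus 3 SD, cut at about 15% in these data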;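 also: 0% = median of all compound wells on the plate and 100% = blocking peptide control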
# DDE Tn7 confirm = confirmation of inhibitors of Tn7 binding to human fibrin DD(E) | shares compounds with Tn7 DDE FP | FP displacement of TRITC-Tn7 peptide from DD(E); 0% set at plate's compound-well median | inhibition, % at 8.3 µM | 460 tested, 5% active;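 active = inhibition above the campaign cutoff, the mean of compounds within control limits plus 3 SD, cut at about 14% in these data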;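 also: 100% = median FP of high control wells holding Aha-Tn7 inhibitor peptide; displacers lower polarization since freed probe rises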
# Tn7 DDE ctr = counter-screen for inhibitors of Tn7 peptide binding to fibrin DD(E). shares compounds with Tn7 DDE FP. TRITC-Tn7 probe displacement, fluorescence polarization. inhibition, % at 8.3 µM. 460 tested, 3% active;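 active = inhibition above the cutoff, the mean of compounds lying between the control bounds plus 3 SD of those compounds, cut at about 17% in these data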;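 also: 0% = median of compound sample wells and 100% = excess unlabeled Aha-Tn7 peptide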
# * marks the source's active call; other numbers are inactive results; · = no result shown.
SMILES,ADAM17 inh,Tn7 DDE FP,PLCg1 inh,PLC-beta3 inh,ADAM10 inh,DDE Tn6 FP inh,DDE Tn7 confirm,Tn7 DDE ctr
O=C(CCc1nnc(Cc2ccc(-c3ccccc3)cc2)o1)N1CCCC1,-3.7,16.4*,-0.8,0.3,1.1,6.5,-5.5,-9.2
CC1=NC(C(F)(F)F)(C(F)(F)F)C2=C(CC(C)(C)CC2=O)N1Cc1ccco1,-4.0,13.9*,-4.2,3.4,4.8,-8.5,5.5,2.9
Cc1cccc(NC(=O)CSc2nnnn2-c2ccc3c(c2)OCCO3)n1,-3.0,14.7*,-1.5,-4.6,-0.1,-6.2,1.0,0.8
CCOC(=O)CC1C(=O)NCCN1C(=O)c1ccc(F)cc1F (centres undefined),-1.9,4.9,-1.1,1.4,-1.8,-2.5,·,·
COCCCNC(=O)C(Cc1ccccc1)NS(=O)(=O)c1ccc2c(c1)c(=O)n(C)c(=O)n2C (centres undefined),-2.2,4.3,1.2,3.5,-2.9,8.7,·,·
Cn1c(Cc2cccs2)nnc1SCC(=O)Nc1ccc2cn[nH]c2c1,-2.4,-7.8,5.6,-0.4,3.3,-5.8,·,·
O=C(Nc1cccc(S(=O)(=O)N2CCCCC2)c1)c1cccs1,2.1,-6.2,7.0,-2.0,17.2,7.1,·,·
CC(C)N1CCCCC(NC(=O)c2ccc(Cl)cc2Cl)C1=O (centres undefined),-8.1,0.0,3.5,3.5,-10.9,-3.0,·,·
CN(C)C(=O)CSc1nc2ccccc2c(=O)[nH]1,3.6,-0.1,6.0,1.7,9.4,12.4,·,·
O=C(Cn1nc(C(=O)O)c2ccccc2c1=O)Nc1cc(C(F)(F)F)ccc1-n1cncn1,-3.4,15.3*,0.9,-6.1,-17.8,5.0,-3.3,-5.9
COC(=O)c1sc(S(=O)(=O)N2CCN(c3ccccc3)CC2)c(C(=O)OC)c1C,-4.6,13.8*,-0.3,1.7,5.0,0.8,-1.5,-5.5
C/C(=N\N1CCN(Cc2ccc(Cl)cc2)CC1)c1ccc([N+](=O)[O-])cc1,-0.8,15.4*,0.2,-6.1,-2.8,4.9,-4.3,-6.2
COC(=O)[C@H](CC(C)C)N1Cc2nnn(CC3CCCCC3)c2-c2cc(F)ccc2S1(=O)=O,1.6,-0.3,-0.4,-1.0,4.2,1.6,·,·
Cc1[nH][nH]c(=O)c1C=NCc1cccs1,-2.9,4.6,3.1,0.7,-4.6,5.6,·,·
C#CCOCCOCCOCCNc1nc(N2CCN(C(=O)Cn3cc(CCCN=C(N)N)nn3)CC2)nc(N2CCN(C(=O)[C@H](Cc3ccc(O)cc3)n3cc(CCO)nn3)CC2)n1,-1.8,-6.2,2.8,4.1,-3.1,-0.6,·,·
COc1cccc(OC)c1C(=O)OCC(=O)NCCCc1ccccc1,-3.2,15.3*,3.0,-1.3,-8.8,-4.6,-2.9,-10.5
O=C(Nc1ccc(C(O)(C(F)(F)F)C(F)(F)F)cc1)c1ccc(F)cc1F,4.0,3.8,-0.2,4.0,11.9,4.1,·,·
Cc1c(O)nc2ccccn2c1=O,-3.6,13.8*,-5.4,-10.7,-4.2,13.0,1.3,-2.6
CN(c1ccc(NC(=O)Cc2c[nH]c3ccccc23)cc1)c1ccccn1,-2.0,-0.6,-8.7,-13.0,-4.3,3.3,·,·
Cc1cccc(C)c1NC(=O)C1CCN(c2ncccn2)CC1,-8.2,-2.2,-5.9,-8.7,-36.7,0.8,·,·
COC(=O)C1CN(C2CCCC2)CCS(=O)(=O)N1Cc1ccccc1 (centres undefined),-4.4,16.0*,-0.7,2.5,-11.7,-0.1,-2.2,-4.5
COCCCNC(=O)C[C@H]1C[C@@]2(C(=O)OC)C(=C[C@H](C(C)C)O[C@@H]2C2CC2)N(CCC2=CCCCC2)C1=O,1.0,5.2,1.1,4.5,0.5,5.6,·,·
COC(=O)C1CN(Cc2ccccc2)CCS(=O)(=O)N1Cc1ccc(C)cc1 (centres undefined),-3.4,0.7,-1.1,1.4,-4.7,7.0,·,·
COC(=O)C(C(C)C)N(Cc1cc(OC)cc(OC)c1)S(=O)(=O)CCl (centres undefined),-3.2,14.7*,-1.3,3.1,-5.8,0.7,-0.3,-3.6
C=CCN(C(=O)[C@@H](C)[C@@H](O)c1ccc2ccccc2c1)c1ccccc1,-2.5,-8.5,-2.7,-3.1,1.4,5.4,·,·
SMILES,ADAM17 inh,Tn7 DDE FP,PLCg1 inh,PLC-beta3 inh,ADAM10 inh,DDE Tn6 FP inh,DDE Tn7 confirm,Tn7 DDE ctr
COC(=O)[C@H]1C[C@@]2(C)c3ccccc3N(S(=O)(=O)c3ccccc3)[C@H]2N1C(=O)CNC1CCCCC1,-2.1,-7.5,4.9,2.5,-5.9,-4.6,·,·
C[C@@]12CCC=C[C@H]1[C@H](c1ccc(/C=C/c3ccccc3)cc1F)N(Cc1ccccc1)C2=O,-2.8,15.9*,-5.6,-12.4,-11.0,10.5,7.5,2.7
O=C(NC(=O)c1ccc(C(F)(F)F)cc1)Nc1ccc(-c2cnco2)cc1,-6.9,14.2*,0.3,-5.7,0.9,-0.1,-1.8,-2.6
CN(c1cccnc1)c1ccc(NC(=O)Cc2cn(Cc3ccccc3)c3ccccc23)cc1Br,3.1,7.6,-6.3,-13.4,1.6,3.2,·,·
CC1(C)CC(=O)C2=C(C1)N(Cc1ccco1)C(=O)C2(NC(=O)C1CCCCC1)C(F)(F)F (centres undefined),-3.8,14.0*,-5.2,2.2,0.8,-1.7,1.5,5.1
CCOc1ccc(CCN2C(=S)N([C@@H](Cc3ccccc3)CN3CCC[C@@H]3CN3C(=S)NC[C@@H]3CC(C)C)C[C@@H]2Cc2ccccc2)cc1,1.7,4.4,6.5,-5.0,2.1,-1.1,·,·
COC(=O)C1CN(Cc2cn(Cc3ccccc3)nn2)CCS(=O)(=O)N1Cc1ccc(OC)cc1 (centres undefined),-2.9,-9.2,-0.3,-0.2,-7.2,-0.5,·,·
O[C@H](COc1cc(F)cc(F)c1)CN1CCC(C(O)(c2ccccc2)c2ccccc2)CC1,-0.2,1.3,3.3,0.7,4.0,2.5,·,·
CC(C)c1nc(C#N)c(NN)o1,-0.3,13.8*,-49.0,-54.2,4.3,-3.1,-6.7,-9.2
CC(C)(CNc1ccc([N+](=O)[O-])cc1C#N)N1CCOCC1,-4.9,15.1*,-0.2,-7.2,2.9,2.2,5.0,1.6
CC(=O)Nc1ccc(-c2csc(NCCc3ccccc3)n2)cc1,4.7,17.2*,-7.4,-13.3,6.0,6.5,12.0,9.0
COc1ccc(N(CC(=O)NCc2ccc3c(c2)OCO3)S(=O)(=O)c2ccc(O)c(C(=O)O)c2)cc1,-1.6,14.9*,-3.7,-5.4,-8.2,1.5,-2.4,-8.6
CCN(Cc1cn(Cc2ccccc2)nn1)S(=O)(=O)c1ccc(F)cc1Br,-3.0,-4.9,-0.1,0.5,-7.1,1.4,·,·
COC(=O)C1CSC(C(=O)OC)N1C(=O)Nc1ccc(Cl)c(Cl)c1 (centres undefined),-4.5,15.0*,-2.9,-2.4,3.7,3.5,1.2,-1.8
